# Laboratory results taken from ChEMBL document CHEMBL3352430, “4-Aminopyridyl-based CYP51 inhibitors as anti-Trypanosoma cruzi drug leads with improved pharmacokinetic profile and in vivo potency” (J Med Chem, 2014).
# Active and inactive are the calls of the source. No cut-off for these calls is given here.
# Key:
# [1] = target: Sterol 14-alpha demethylase (Trypanosoma cruzi (strain CL Brener), UniProt Q7Z1V1); test: Binding affinity to Trypanosoma cruzi CYP51 by UV-vis titration method; conditions: read-out: Kd(app)
# [2] = test system: Trypanosoma cruzi; test: Antitrypanosomal activity against Trypanosoma cruzi Y luc infected in mouse assessed as inhibition of parasitemia at 50 mg/kg, po bid in 20% Kolliphor administered for 4 consecutive days starting on day 3 of infection measured on day 7 post infection relative to vehicle-treated control; format: functional
# In short: (§1)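 Female Swiss Webster mice, 8 weeks old, infected ip with 10^5 T. cruzi Y luc trypomastigotes. Only mice with detectable luminescence on day 3 were treated. Compound given by oral gavage bid for four days, as a suspension in 20% HPβCD or a solution in 20% Kolliphor, five mice per group. Vehicle group and benznidazole 50 mg/kg served as controls. On day 7, mice were injected ip with 150 mg/kg d-luciferin and imaged after 5 min under isoflurane. Percent inhibition calculated against untreated mice; two-tailed paired t test.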
# [3] = target: T1, Cytochrome P450 1A2 (Homo sapiens, UniProt P05177); test: Inhibition of CYP1A2 in human liver microsomes at 1 uM; format: ADME
# T1 sequence (P05177 whole entry): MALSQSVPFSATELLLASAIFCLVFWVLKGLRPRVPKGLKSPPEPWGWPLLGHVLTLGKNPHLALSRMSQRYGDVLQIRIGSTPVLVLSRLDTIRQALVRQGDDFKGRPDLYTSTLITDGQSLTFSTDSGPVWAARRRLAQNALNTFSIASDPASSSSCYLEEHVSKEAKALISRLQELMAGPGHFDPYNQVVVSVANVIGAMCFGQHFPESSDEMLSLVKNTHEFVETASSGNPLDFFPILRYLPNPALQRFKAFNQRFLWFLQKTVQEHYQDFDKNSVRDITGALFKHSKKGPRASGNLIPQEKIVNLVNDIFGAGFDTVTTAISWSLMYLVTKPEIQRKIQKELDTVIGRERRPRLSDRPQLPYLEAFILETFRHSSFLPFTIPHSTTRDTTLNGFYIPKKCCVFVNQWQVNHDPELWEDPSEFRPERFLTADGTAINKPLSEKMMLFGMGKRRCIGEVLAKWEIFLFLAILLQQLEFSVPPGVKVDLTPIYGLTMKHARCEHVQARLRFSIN
# [4] = test system: Trypanosoma cruzi; test: Antitrypanosomal activity against Trypanosoma cruzi amastigotes infected in mouse C2C12 cells after 72 hrs by DAPI staining method; format: functional, organism-based; conditions: C2C12, 72 h
# [5] = test system: Liver; test: Drug uptake in mouse liver at 50 mg/kg, po in 20% Kolliphor measured at 8 hrs post dose; format: ADME, organism-based; parameters: dose 50 mg/kg, route oral; conditions: in vivo
# In short: (§2)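 Female Swiss Webster mice, 8 weeks old, given a single 50 mg/kg oral gavage dose in 20% HPβCD or 20% Kolliphor. Tissues taken from three mice at 2 and 8 h post dose. Homogenized by probe sonication in PBS (1:4 w/v), protein precipitated with acetonitrile, and compound measured by LC-MS/MS in μM.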
# [6] = test system: Liver; test: Drug uptake in mouse liver at 50 mg/kg, po in 20% HP-beta-CD measured at 8 hrs post dose; format: ADME, organism-based; parameters: dose 50 mg/kg, route oral; conditions: in vivo; in short: as §2
# [7] = test system: Heart; test: Drug uptake in mouse heart at 50 mg/kg, po in 20% Kolliphor measured at 8 hrs post dose; format: ADME, organism-based; parameters: dose 50 mg/kg, route oral; conditions: in vivo; in short: as §2
# [8] = AUClast in mouse at 50 mg/kg, po in 20% Kolliphor; format: ADME, organism-based; parameters: time 0 - last, dose 50 mg/kg, route oral; conditions: plasma
# In short: (§3)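 Female Swiss Webster mice, 8 weeks old, given one oral gavage dose of 50 mg/kg as a 10 mg/mL preparation in the named vehicle (20% HPβCD suspension or 20% Kolliphor). Plasma sampled at about 0.25, 0.5, 1, 2, 4, 6, 8, 12 and 24 h, n = 3 per time point. Protein precipitated with 5 volumes acetonitrile, filtered, then LC-MS/MS. Values are averages of three mice.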
# [9] = test system: Liver microsome; test: Half life in human liver microsomes; format: ADME
# [10] = target: Cytochrome P450 3A4 (Homo sapiens, UniProt P08684); test: Inhibition of CYP3A4 in human liver microsomes at 1 uM; format: ADME
# [11] = test system: C2C12; test: Cytotoxicity against mouse C2C12 cells up to 10 uM; format: cell-based
# In short: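 Mouse C2C12 myoblasts infected with T. cruzi CA-I/72, then exposed at 24 h postinfection to compound at 10 μM down to 5 pM in 5-fold steps for 72 h at 37 °C. Cells fixed in paraformaldehyde, stained with DAPI and scored by automated imaging. Triplicate wells; uninfected and infected untreated wells as controls.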
# [12] = Clearance in mouse at 50 mg/kg, po in 20% HP-beta-CD; format: ADME, organism-based; parameters: dose 50 mg/kg, route oral; conditions: in vivo; in short: as §3
# [13] = Half life in mouse at 50 mg/kg, po in 20% HP-beta-CD; format: ADME, organism-based; parameters: dose 50 mg/kg, route oral; conditions: in vivo; in short: as §3
# [14] = test system: Liver microsome; test: Half life in rat liver microsomes; format: ADME
# [15] = Clearance in mouse at 50 mg/kg, po in 20% Kolliphor; format: ADME, organism-based; parameters: dose 50 mg/kg, route oral; conditions: in vivo; in short: as §3
# [16] = test system: Trypanosoma cruzi; test: Antitrypanosomal activity against Trypanosoma cruzi Y luc infected in mouse assessed as inhibition of parasitemia at 25 mg/kg, po bid in 20% Kolliphor administered for 4 consecutive days starting on day 3 of infection measured on day 7 post infection relative to vehicle-treated control; format: functional; in short: as §1
# [17] = Tmax in mouse at 50 mg/kg, po in 20% HP-beta-CD; format: ADME, organism-based; parameters: dose 50 mg/kg, route oral; conditions: in vivo; in short: as §3
# [18] = Cmax in mouse at 50 mg/kg, po in 20% HP-beta-CD; format: ADME, organism-based; parameters: dose 50 mg/kg, route oral; conditions: in vivo; in short: as §3
# [19] = AUClast in mouse at 50 mg/kg, po in 20% HP-beta-CD; format: ADME, organism-based, Plasma; parameters: time 0 - last, dose 50 mg/kg, route oral; conditions: plasma; in short: as §3
# [20] = Drug uptake in mouse fat at 50 mg/kg, po in 20% Kolliphor measured at 8 hrs post dose; format: ADME, organism-based, Adipose tissue; parameters: dose 50 mg/kg, route oral; conditions: in vivo; in short: as §2
# [21] = target: Cytochrome P450 2C9 (Homo sapiens, UniProt P11712); test: Inhibition of CYP2C9 in human liver microsomes at 1 uM; format: ADME
# [22] = Drug uptake in mouse skeletal muscle at 50 mg/kg, po in 20% HP-beta-CD measured at 8 hrs post dose; format: ADME, organism-based, Muscle tissue; parameters: dose 50 mg/kg, route oral; conditions: in vivo; in short: as §2
# [23] = Drug uptake in mouse fat at 50 mg/kg, po in 20% HP-beta-CD measured at 8 hrs post dose; format: ADME, organism-based, Adipose tissue; parameters: dose 50 mg/kg, route oral; conditions: in vivo; in short: as §2
# [24] = test system: Liver; test: Half life in mouse liver microsomes; format: ADME
# [25] = target: Cytochrome P450 2D6 (Homo sapiens, UniProt P10635); test: Inhibition of CYP2D6 in human liver microsomes at 1 uM; format: ADME
# [26] = Half life in mouse at 50 mg/kg, po in 20% Kolliphor; format: ADME, organism-based; parameters: dose 50 mg/kg, route oral; conditions: in vivo; in short: as §3
# [27] = test system: Intestine; test: Drug uptake in mouse intestine at 50 mg/kg, po in 20% Kolliphor measured at 8 hrs post dose; format: ADME, organism-based; parameters: dose 50 mg/kg, route oral; conditions: in vivo; in short: as §2
# [28] = test system: Lung; test: Drug uptake in mouse lung at 50 mg/kg, po in 20% HP-beta-CD measured at 8 hrs post dose; format: ADME, organism-based; parameters: dose 50 mg/kg, route oral; conditions: in vivo; in short: as §2
# [29] = test system: Lung; test: Drug uptake in mouse lung at 50 mg/kg, po in 20% Kolliphor measured at 8 hrs post dose; format: ADME, organism-based; parameters: dose 50 mg/kg, route oral; conditions: in vivo; in short: as §2
# [30] = test system: Intestine; test: Drug uptake in mouse intestine at 50 mg/kg, po in 20% HP-beta-CD measured at 8 hrs post dose; format: ADME, organism-based; parameters: dose 50 mg/kg, route oral; conditions: in vivo; in short: as §2
# [31] = Tmax in mouse at 50 mg/kg, po in 20% Kolliphor; format: ADME, organism-based; parameters: dose 50 mg/kg, route oral; conditions: in vivo; in short: as §3
# [32] = Cmax in mouse at 50 mg/kg, po in 20% Kolliphor; format: ADME, organism-based; parameters: dose 50 mg/kg, route oral; conditions: in vivo; in short: as §3
# [33] = test system: Heart; test: Drug uptake in mouse heart at 50 mg/kg, po in 20% HP-beta-CD measured at 8 hrs post dose; format: ADME, organism-based; parameters: dose 50 mg/kg, route oral; conditions: in vivo; in short: as §2
# [34] = Drug uptake in mouse skeletal muscle at 50 mg/kg, po in 20% Kolliphor measured at 8 hrs post dose; format: ADME, organism-based, Muscle tissue; parameters: dose 50 mg/kg, route oral; conditions: in vivo; in short: as §2
# [35] = test system: Mus musculus; test: Toxicity in mouse assessed as mobility issues at 12.5 to 50 mg/kg, po bid in 20% Kolliphor; format: organism-based; parameters: dose 12.5-50 mg/kg, route oral; conditions: in vivo
# In short: (§4)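 Mice in the four-day oral treatment study were given compound bid by gavage in 20% HPβCD or 20% Kolliphor. They were watched for weight loss, mobility problems and changes in appearance throughout dosing.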
# [36] = test system: Mus musculus; test: Toxicity in mouse assessed as weight loss at 12.5 to 50 mg/kg, po bid in 20% HP-beta-CD; format: organism-based; parameters: dose 12.5-50 mg/kg, route oral; conditions: in vivo; in short: as §4
# [37] = test system: Trypanosoma cruzi; test: Antitrypanosomal activity against Trypanosoma cruzi Y luc infected in mouse assessed as inhibition of parasitemia at 25 mg/kg, po bid in 20% HP-beta-CD administered for 4 consecutive days starting on day 3 of infection measured on day 7 post infection relative to vehicle-treated control; format: functional, organism-based; parameters: dose 25 mg/kg; in short: as §1
# [38] = test system: Trypanosoma cruzi; test: Antitrypanosomal activity against Trypanosoma cruzi Y luc infected in mouse assessed as inhibition of parasitemia at 50 mg/kg, po bid in 20% HP-beta-CD administered for 4 consecutive days starting on day 3 of infection measured on day 7 post infection relative to vehicle-treated control; format: functional, organism-based; parameters: dose 50 mg/kg; in short: as §1
# [39] = test system: Mus musculus; test: Toxicity in mouse assessed as mobility issues at 12.5 to 50 mg/kg, po bid in 20% HP-beta-CD; format: organism-based; parameters: dose 12.5-50 mg/kg, route oral; conditions: in vivo; in short: as §4
# [40] = test system: Mus musculus; test: Toxicity in mouse assessed as change in appearance at 12.5 to 50 mg/kg, po bid in 20% Kolliphor; format: organism-based; parameters: dose 12.5-50 mg/kg, route oral; conditions: in vivo; in short: as §4
# [41] = test system: Mus musculus; test: Toxicity in mouse assessed as weight loss at 12.5 to 50 mg/kg, po bid in 20% Kolliphor; format: organism-based; parameters: dose 12.5-50 mg/kg, route oral; conditions: in vivo; in short: as §4
# [42] = test system: Mus musculus; test: Toxicity in mouse assessed as change in appearance at 12.5 to 50 mg/kg, po bid in 20% HP-beta-CD; format: organism-based; parameters: dose 12.5-50 mg/kg, route oral; conditions: in vivo; in short: as §4
# Sterol 14-alpha demethylase, sequence (Q7Z1V1 whole entry): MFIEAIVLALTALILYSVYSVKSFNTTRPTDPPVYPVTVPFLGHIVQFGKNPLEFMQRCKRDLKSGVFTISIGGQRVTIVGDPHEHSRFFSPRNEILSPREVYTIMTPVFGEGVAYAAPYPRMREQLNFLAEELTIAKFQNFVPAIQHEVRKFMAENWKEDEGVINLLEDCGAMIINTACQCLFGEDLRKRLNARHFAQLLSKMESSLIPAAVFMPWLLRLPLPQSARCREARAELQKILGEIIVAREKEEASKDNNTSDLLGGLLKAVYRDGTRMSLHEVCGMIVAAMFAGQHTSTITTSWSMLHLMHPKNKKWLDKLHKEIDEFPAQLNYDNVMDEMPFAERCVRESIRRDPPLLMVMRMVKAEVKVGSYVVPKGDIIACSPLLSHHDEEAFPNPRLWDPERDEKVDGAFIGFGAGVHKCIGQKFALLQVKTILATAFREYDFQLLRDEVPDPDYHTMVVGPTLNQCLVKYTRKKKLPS
# Cytochrome P450 2D6, sequence (P10635 whole entry): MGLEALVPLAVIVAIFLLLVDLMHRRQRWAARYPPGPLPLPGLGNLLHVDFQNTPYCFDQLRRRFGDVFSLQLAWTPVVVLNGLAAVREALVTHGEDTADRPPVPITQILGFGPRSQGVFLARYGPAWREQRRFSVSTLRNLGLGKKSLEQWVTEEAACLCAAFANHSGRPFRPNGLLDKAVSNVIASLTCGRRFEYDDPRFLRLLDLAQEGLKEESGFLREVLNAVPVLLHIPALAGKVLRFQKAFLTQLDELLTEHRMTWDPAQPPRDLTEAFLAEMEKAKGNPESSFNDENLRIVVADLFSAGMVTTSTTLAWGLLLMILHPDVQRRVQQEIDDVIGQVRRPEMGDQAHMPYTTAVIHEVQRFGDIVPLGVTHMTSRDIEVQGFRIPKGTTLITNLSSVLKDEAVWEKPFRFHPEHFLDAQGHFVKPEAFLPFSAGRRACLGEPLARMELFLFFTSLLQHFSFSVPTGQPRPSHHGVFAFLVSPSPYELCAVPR
# Cytochrome P450 3A4, sequence (P08684 whole entry): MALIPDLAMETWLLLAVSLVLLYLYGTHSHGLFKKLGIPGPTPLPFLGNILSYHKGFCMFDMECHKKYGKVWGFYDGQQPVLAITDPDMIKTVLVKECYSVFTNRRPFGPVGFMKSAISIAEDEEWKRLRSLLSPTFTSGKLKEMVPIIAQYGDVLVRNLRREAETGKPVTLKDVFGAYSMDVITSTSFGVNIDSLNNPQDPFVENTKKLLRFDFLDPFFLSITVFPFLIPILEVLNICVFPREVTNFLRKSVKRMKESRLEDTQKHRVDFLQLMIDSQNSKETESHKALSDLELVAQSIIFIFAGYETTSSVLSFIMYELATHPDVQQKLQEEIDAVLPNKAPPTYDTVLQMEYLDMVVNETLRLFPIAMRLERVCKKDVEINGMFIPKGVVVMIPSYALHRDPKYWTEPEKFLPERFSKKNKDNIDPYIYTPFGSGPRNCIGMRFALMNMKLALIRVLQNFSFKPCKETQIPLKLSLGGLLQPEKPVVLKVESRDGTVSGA
# Cytochrome P450 2C9, sequence (P11712 whole entry): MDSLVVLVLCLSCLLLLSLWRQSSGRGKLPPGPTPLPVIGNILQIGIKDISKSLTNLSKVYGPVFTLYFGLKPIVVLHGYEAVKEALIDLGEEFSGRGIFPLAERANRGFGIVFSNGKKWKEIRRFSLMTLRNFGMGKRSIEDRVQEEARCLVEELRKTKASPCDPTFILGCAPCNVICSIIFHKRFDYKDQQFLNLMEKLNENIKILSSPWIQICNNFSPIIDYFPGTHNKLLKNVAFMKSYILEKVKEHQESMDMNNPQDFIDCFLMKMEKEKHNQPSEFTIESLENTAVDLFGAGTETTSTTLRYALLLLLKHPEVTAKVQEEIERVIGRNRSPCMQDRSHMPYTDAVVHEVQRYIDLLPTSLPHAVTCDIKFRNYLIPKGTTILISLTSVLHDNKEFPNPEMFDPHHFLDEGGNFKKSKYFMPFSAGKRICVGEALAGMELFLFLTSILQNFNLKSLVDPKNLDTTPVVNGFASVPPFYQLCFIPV
Kd [1] [nM],Drug uptake [5],Drug uptake [6],Drug uptake [7],AUC(0-t) [8] [µM·h],CL/F [12] [mL/min/kg],half-life [13] [h],CL/F [15] [mL/min/kg],Tmax [17] [h],Cmax [18] [µM],AUC(0-t) [19] [µM·h],Drug uptake [20],Drug uptake [22],Drug uptake [23],half-life [26] [h],Drug uptake [27],Drug uptake [28],Drug uptake [29],SMILES,inhibition in vivo at 50 mg/kg [2] [%],Activity [11],further results
16,Active,Active,Active,153,44.4,5.17,9.28,2.67,5.88,30.2,Active,Active,Active,16.8,Active,Active,Active,O=C(N[C@H](Cc1c[nH]c2ccccc12)C(=O)Nc1ccncc1)c1ccc(-c2ccc(F)c(Cl)c2)cc1F,85.2,Non-toxic,inhibition (INH) [3]: 2%; EC50 [4]: 78 nM; t1/2 [9]: 0.467 h; inhibition (INH) [10]: 29%; t1/2 [14]: 0.417 h; inhibition in vivo at 25 mg/kg [16]: 56.7%; inhibition (INH) [21]: 93%; t1/2 [24]: 0.9 h; inhibition (INH) [25]: 29%; Drug uptake [30]: Active; Tmax [31]: 0.75 h; Cmax [32]: 17.8 µM; Drug uptake [33]: Active; Drug uptake [34]: Active
≤ 10,Active,Active,Active,29.6,42.8,6.88,38.8,4.67,3.27,16.7,Active,Active,Active,4.39,Active,Active,Active,O=C(N[C@H](Cc1c[nH]c2ccccc12)C(=O)Nc1ccncc1)c1ccc(N2CCN(c3ccc(F)cc3F)CC2)cc1F,98.4,Non-toxic,Activity [35]: Non-toxic; Activity [36]: Non-toxic; inhibition [37]: Active; inhibition [38]: Active; Activity [39]: Non-toxic; Activity [40]: Non-toxic; Activity [41]: Non-toxic; Activity [42]: Non-toxic; Drug uptake [30]: Active; Tmax [31]: 2.33 h; Cmax [32]: 5.94 µM; Drug uptake [33]: Active; Drug uptake [34]: Active
